Measured values reported in ChEMBL document CHEMBL4270510, “Indolyl-isoxazolidines attenuate LPS-stimulated pro-inflammatory cytokines and increase survival in a mouse model of sepsis: Identification of potent lead” (Eur J Med Chem, 2018).
Activity calls are given as the source filed them. The rule behind the calls is not given here.

Columns and labels:
THP-1 [1] = experiment: Antiinflammatory activity against PMA-treated human THP1 cells assessed as inhibition of LPS-induced IL-6 production at 5 uM after 24 hrs by ELISA relative to total protein level (reference value: 6.06 +/- 0.55); assay type: functional
THP-1 [2] = experiment: Inhibition of LPS-induced TNFalpha production in PMA-treated human THP1 cells at 5 uM after 24 hrs by ELISA relative to total protein level (reference value: 6.04 +/- 0.54); assay type: cell-based; conditions: thp-1, 24 h
THP-1 [3] = experiment: Antiinflammatory activity against PMA-treated human THP1 cells assessed as inhibition of LPS-induced IL-6 production at 5 uM after 24 hrs by ELISA relative to control; assay type: functional
THP-1 [4] = experiment: Cytotoxicity against human THP1 cells assessed as decrease in cell growth after 24 hrs by MTT assay; assay type: cell-based; conditions: THP-1, 24 h
Summary of the method: (§1)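 THP-1 cells in 96-well plates treated with a range of compound concentrations for 24 or 48 h. MTT (2.5 mg/mL) added for 4 h at 37 °C, formazan dissolved in DMSO, absorbance read at 540 nm. Growth taken as treated versus untreated absorbance.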

THP-1 [5] = experiment: Cytotoxicity against human THP1 cells assessed as decrease in cell growth after 48 hrs by MTT assay; assay type: cell-based; conditions: THP-1, 48 h; summary of the method: as §1
Mus musculus [6] = experiment: Antiinflammatory activity against Swiss albino mouse assessed as inhibition of LPS-induced TNFalpha production in serum at 10 mg/kg, ip by ELISA relative to control; assay type: functional
Summary of the method: (§2)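 Swiss albino mice given compound at 5, 10 or 20 mg/kg, then challenged with LPS 1 mg/kg; vehicle and LPS-alone groups included. Cardiac-puncture blood taken with heparin and spun to plasma, stored -20°C. TNF-α and IL-6 measured by ELISA in pg/mL. Dose-response done in triplicate, fitted by quadratic/cubic regression to derive IC50 in mg/kg.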

Mus musculus [7] = experiment: Antiinflammatory activity against Swiss albino mouse assessed as inhibition of LPS-induced TNFalpha production in serum at 20 mg/kg, ip by ELISA relative to control; assay type: functional; summary of the method: as §2
Mus musculus [8] = experiment: Antiinflammatory activity against Swiss albino mouse assessed as inhibition of LPS-induced IL-6 production in serum at 10 mg/kg, ip by ELISA relative to control; assay type: functional; summary of the method: as §2
Mus musculus [9] = experiment: Antiinflammatory activity against Swiss albino mouse assessed as inhibition of LPS-induced IL-6 production in serum at 20 mg/kg, ip by ELISA relative to control; assay type: functional; summary of the method: as §2
Mus musculus [10] = experiment: Antiinflammatory activity against Swiss albino mouse assessed as inhibition of LPS-induced TNFalpha production in serum administered ip by ELISA; assay type: functional, organism-based; summary of the method: as §2
Mus musculus [11] = experiment: Antiinflammatory activity against Swiss albino mouse assessed as inhibition of LPS-induced IL-6 production in serum administered ip by ELISA; assay type: functional, organism-based; summary of the method: as §2
Mus musculus [12] = experiment: Antinociceptive activity in Swiss albino mouse assessed as inhibition of acetic acid-induced writhing by measuring reduction in number of abnormal muscle constrictions at 12.5 mg/kg, ip treated 30 mins prior to test followed by acetic acid challenge measured for 30 mins post acetic acid challenge relative to control; assay type: functional
Summary of the method: (§3)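 Mice dosed i.p. with vehicle (0.1% carboxymethyl cellulose), test compound 12.5 mg/kg or indomethacin 10 mg/kg, 30 min before acetic acid (0.6% v/v, 10 ml/kg, i.p.). Writhes counted per mouse over 30 min after acetic acid. Mean ± SEM; ANOVA with Tukey test.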

Mus musculus [13] = experiment: Antiinflammatory activity in carrageenan-induced Swiss albino mouse assessed as inhibition of paw edema at 12.5 mg/kg, ip administered 0.5 hrs prior to carrageenan challenge measured at 6 hrs post challenge; assay type: functional
Summary of the method: (§4)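 Mice given vehicle (0.1% CMC), indomethacin 10 mg/kg p.o., or test compound 30 min before injection of 50 μL 1% w/v carrageenan into right hind paw. Paw edema measured by vernier caliper at 5, 15, 30 min and 1, 2, 3, 4, 6 h. Mean ± SEM.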

Mus musculus [14] = experiment: Antiinflammatory activity in carrageenan-induced Swiss albino mouse assessed as inhibition of paw edema at 12.5 mg/kg, ip administered 0.5 hrs prior to carrageenan challenge measured at 1 to 6 hrs post challenge; assay type: functional, organism-based; summary of the method: as §4
Mus musculus [15] = experiment: Analgesic activity in Swiss albino mouse assessed as inhibition of acetic acid induced writhing at 12.5 mg/kg, ip pretreated with misoprostol for 30 mins followed by acetic acid challenge and measured after 30 mins; assay type: functional, organism-based
Mus musculus [16] = experiment: Analgesic activity in Swiss albino mouse assessed as inhibition of acetic acid induced writhing at 12.5 mg/kg, ip pretreated with opioid receptor antagonist naloxone for 30 mins followed by acetic acid challenge and measured after 30 mins; assay type: functional, organism-based
Homo sapiens = organism: Homo sapiens; experiment: Inhibition of NF-KappaB pathway in human THP1 cell lysates assessed as decrease in LPS-induced iNOS expression level after 24 hrs by Western blot analysis
Summary of the method: (§5)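 PMA-differentiated THP-1 cells co-treated with LPS and a range of compound concentrations for 24 h, lysed in RIPA buffer. COX-2 and iNOS expression assessed by western blot, with β-actin as internal control.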

THP-1 [17] = experiment: Antiinflammatory activity against human THP1 cells assessed as inhibition of LPS-induced COX-2 expression level after 24 hrs by Western blot analysis; assay type: functional, cell-based; summary of the method: as §5
Mus musculus [18] = experiment: Acute toxicity in Swiss albino mouse assessed as effect on gross behavioral abnormality at 50 to 2000 mg/kg, ip administered continuously for first 4 hrs and periodically for 24 hrs measured after 14 days; assay type: organism-based; conditions: in vivo
Summary of the method: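 Swiss albino mice, 3 per group: vehicle control, or 50, 300 or 2000 mg kg⁻¹ given after 4 h fasting under OECD acute toxicity guideline; watched continuously for first 4 h then periodically to 24 h for gross behavioural abnormality.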

Mus musculus [19] = experiment: Acute toxicity in Swiss albino mouse assessed as effect on myocardium at 2000 mg/kg, ip administered continuously for first 4 hrs and periodically for 24 hrs measured after 14 days by hematoxylin and eosin staining based assay; assay type: organism-based; conditions: in vivo
Summary of the method: (§6)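 OECD acute toxicity design, Swiss albino mice fasted 4 h, 3 per group, vehicle vs 2000 mg kg⁻¹; after 14 days one animal each from control and top-dose groups sacrificed; heart, liver and kidney sections H and E stained and compared with control.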

Mus musculus [20] = experiment: Acute toxicity in Swiss albino mouse assessed as effect on liver at 2000 mg/kg, ip administered continuously for first 4 hrs and periodically for 24 hrs measured after 14 days by hematoxylin and eosin staining based assay; assay type: organism-based; conditions: in vivo, 336 h; summary of the method: as §6
Mus musculus [21] = experiment: Acute toxicity in Swiss albino mouse assessed as effect on kidney at 2000 mg/kg, ip administered continuously for first 4 hrs and periodically for 24 hrs measured after 14 days by hematoxylin and eosin staining based assay; assay type: organism-based; conditions: in vivo; summary of the method: as §6
Mus musculus [22] = experiment: Antiseptic activity in Swiss albino mouse model of LPS-induced sepsis assessed as increase in mouse survival rate at 12.5 mg/kg, iv measured for 10 days at 1 day interval
Mus musculus [23] = experiment: Antinociceptive activity in Swiss albino mouse assessed as inhibition of acetic acid-induced writhing by measuring reduction in number of abnormal muscle constrictions at 10 mg/kg, ip treated 30 mins prior to test followed by acetic acid challenge measured for 30 mins post acetic acid challenge relative to control; assay type: functional; summary of the method: as §3
Mus musculus [24] = experiment: Antiinflammatory activity in carrageenan-induced Swiss albino mouse assessed as inhibition of paw edema at 10 mg/kg, po administered 0.5 hrs prior to carrageenan challenge measured 6 hrs post challenge; assay type: functional; summary of the method: as §4

Compound | fold change (FC) (THP-1 [2]) | fold change (FC) (THP-1 [1]) | fold change (FC) (THP-1 [3]) | other results
CCN1C(=O)[C@H]2[C@H](ON(c3ccccc3)[C@@H]2c2c[nH]c3ccccc23)C1=O (racemic) | 2.42 | 3.09 |  | 
c1ccc(N2O[C@H](c3ccncc3)C[C@@H]2c2c[nH]c3ccccc23)cc1 (racemic) | 3.92 | 2.77 | 4 - 5 | 
CCCCOC(=O)[C@@H]1C[C@H](c2c[nH]c3ccccc23)N(c2ccccc2)O1 (racemic) | 3.98 | 2.06 |  | 
CCCCOC(=O)[C@H]1CON(c2ccccc2)[C@H]1c1c[nH]c2ccccc12 (racemic) | 2.59 | 3.03 |  | 
CCOC(=O)[C@@H]1C[C@H](c2c[nH]c3ccccc23)N(c2ccccc2)O1 (racemic) | 7.77 | 3.2 |  | 
O=C1[C@H]2[C@H](ON(c3ccccc3)[C@@H]2c2c[nH]c3ccccc23)C(=O)N1c1ccccc1 (racemic) | 2.21 | 1.43 | 4 - 5 | IC50 (THP-1 [4]): > 100 µM; IC50 (THP-1 [5]): 78 µM; inhibition in vivo at 10 mg/kg (Mus musculus [6]): 52.9%; inhibition in vivo at 20 mg/kg (Mus musculus [7]): 62.1%; inhibition in vivo at 10 mg/kg (Mus musculus [8]): 60.5%; inhibition in vivo at 20 mg/kg (Mus musculus [9]): 65.5%; IC50 (Mus musculus [10]): 8.7 mg/kg; IC50 (Mus musculus [11]): 7.4 mg/kg
COC(=O)[C@@H]1C[C@H](c2c[nH]c3ccccc23)N(c2ccccc2)O1 (racemic) | 7.27 | 4.08 |  | 
CCOC(=O)[C@@H]1[C@@H](C)ON(c2ccccc2)[C@H]1c1c[nH]c2ccccc12 (racemic) | 3.98 | 3.01 |  | 
O=C1[C@H]2[C@H](ON(c3ccccc3)[C@@H]2c2c[nH]c3ccccc23)C(=O)N1Cc1ccccc1 (racemic) | 2.37 | 1.34 | 4 - 5 | IC50 (THP-1 [4]): > 100 µM; IC50 (THP-1 [5]): 87 µM; inhibition in vivo at 10 mg/kg (Mus musculus [6]): 53.8%; inhibition in vivo at 20 mg/kg (Mus musculus [7]): 86.1%; inhibition in vivo at 10 mg/kg (Mus musculus [8]): 73.7%; inhibition in vivo at 20 mg/kg (Mus musculus [9]): 89.9%; IC50 (Mus musculus [10]): 9.4 mg/kg; IC50 (Mus musculus [11]): 3.5 mg/kg; inhibition in vivo at 12.5 mg/kg (Mus musculus [12]): 80.7%; inhibition in vivo at 12.5 mg/kg (Mus musculus [13]): 36.9%; inhibition (Mus musculus [14]): Active; inhibition (Mus musculus [15]): inactive; inhibition (Mus musculus [16]): Active; inhibition (Homo sapiens): Dose-dependent effect; inhibition (THP-1 [17]): Dose-dependent effect; Activity (Mus musculus [18]): Non-Toxic; Activity (Mus musculus [19]): Non-Toxic; Activity (Mus musculus [20]): Non-Toxic; Activity (Mus musculus [21]): Non-Toxic; Activity (Mus musculus [22]): Active
COc1ccc2c(c1)c(CC(=O)O)c(C)n2C(=O)c1ccc(Cl)cc1 [INDOMETHACIN] |  |  |  | inhibition in vivo at 10 mg/kg (Mus musculus [23]): 58.1%; inhibition in vivo at 10 mg/kg (Mus musculus [24]): 34.5%

More lines, main results first:

fold change (FC) (THP-1 [2]) | Compound | fold change (FC) (THP-1 [1]) | fold change (FC) (THP-1 [3]) | other results
4.37 | CCOC(=O)[C@H]1CON(c2ccccc2)[C@H]1c1c[nH]c2ccccc12 (racemic) | 1.15 | 4 - 5 | 
2.74 | C[C@@]1(c2ccccc2)C[C@H](c2c[nH]c3ccccc23)N(c2ccccc2)O1 (racemic) | 1.13 | 4 - 5 | IC50 (THP-1 [4]): > 100 µM; IC50 (THP-1 [5]): 74 µM
3 | COC(=O)[C@H]1CON(c2ccccc2)[C@H]1c1c[nH]c2ccccc12 (racemic) | 1.67 | 4 - 5 | 
4.58 | Cc1ccc([C@@H]2C[C@H](c3c[nH]c4ccccc34)N(c3ccccc3)O2)cc1 (racemic) | 1.12 | 4 - 5 | 
4.28 | O=C1NC(=O)[C@H]2ON(c3ccccc3)[C@H](c3c[nH]c4ccccc34)[C@@H]12 (racemic) | 1.65 | 4 - 5 | 
14.93 | c1ccc([C@@H]2C[C@H](c3c[nH]c4ccccc34)N(c3ccccc3)O2)cc1 (racemic) | 5.4 |  | 
